Not all results are given here.
Apaf1 activ: activates human Apaf-1 apoptosome | O14727 | activity change, negative = activation, % at 20 µM | Apaf-1 apoptosome caspase-3 activation, DEVD-Rh110 fluorescence; stronger effect = lower value | AID 489031 | hit rate 0.31% among 330,000;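 active means activity change at or below -40% at 20 µM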
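Material: biochemical Apaf-1 apoptosome reconstitution; Medium: 20 mM HEPES buffer, pH 7.5, containing CHAPS and BSA; Reagent: dATP, cytochrome c, and (Z-DEVD)2-Rh110 caspase-3 substrate; Times: 30 min preincubation, 50 min reaction, room temperature; Signal: Rh110 fluorescence, excitation 480 nm, emission 540 nm; Measure: Caspase-3 activity via Apaf-1.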
Rh110 interf act: Rh110 signal interference in Apaf-1 activator counter-screen; shares compounds with Apaf1 activ; Rh110 fluorescence interference, quenched caspase reaction, Ex480/Em540; fluorescence interference (activity change), % at 20 µM, hits read low; 980 tested, under 10 active;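 active means mean activity change at or below -40% when tested at 20 µM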
Apaf-1 act conf2: Apaf-1 (human) activation, single-dose confirmed. shares compounds with Apaf1 activ. reconstituted apoptosome caspase-3 activity, DEVD-Rh110 fluorescence; stronger effect = lower value. activity change, negative = activation, % at 20 µM. hit rate 5% among 980;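 active means mean activity change at or below -40%, meaning activation of 40% or more, at 20 µM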
The depositor's hits bear a star; nt = no result given.

SMILES	Apaf1 activ	Rh110 interf act	Apaf-1 act conf2
CCCCCCC(=O)Nc1nc(C)c(-c2csc(Nc3cc(OC)ccc3OC)n2)s1	49	nt	nt
CC1=NN(c2ccc(S(=O)(=O)O)cc2C)C(=O)C1	51	nt	nt
CCN(Cc1ccccc1)S(=O)(=O)c1ccc(C(=O)N(CCCN(C)C)c2nc3cc4c(cc3s2)OCCO4)cc1	41	nt	nt
O=C1C2C3C=CC(CC3)C2C(=O)N1c1cccc(C(F)(F)F)c1 (stereo unspecified)	-120*	16	20
Cc1ccc(-c2nn3c(C)nnc3c3ccccc23)cc1S(=O)(=O)NC(C)c1ccccc1 (stereo unspecified)	57	nt	nt
COc1cc(NC2CCCCC2O)c2nc(-c3ccc(Cl)cc3)ccc2c1 (stereo unspecified)	55	nt	nt
COC(=O)c1ccc2c(=O)n(CCCCCC(=O)N3CCN(c4ccccc4)CC3)c(=O)[nH]c2c1	47	nt	nt
CN1c2ccccc2C(C)(C)C12C=Nc1c(cc(N3CCOCC3)c3ccccc13)O2 (stereo unspecified)	69	nt	nt
COc1ccc(CCn2c(N)c(C(=O)NCc3ccco3)c3nc4ccccc4nc32)cc1OC	63	nt	nt
NC(=NCCCCCCN=C(N)/N=C(\N)Nc1ccc(Cl)cc1)/N=C(\N)Nc1ccc(Cl)cc1	76	nt	nt
CC(NCc1ccc(OCc2ccc(Cl)cc2)cc1)C(O)c1ccccc1 (stereo unspecified)	41	nt	nt
CCN1CCN(C2=C(NS(=O)(=O)c3ccc(NC(C)=O)cc3)C(=O)c3ccccc3C2=O)CC1	74	nt	nt
COc1cc(/C=N/N=C2/C(=O)Nc3ccccc32)ccc1O	-445*	8	19
COc1ccc(N2CCN(Cc3nc4ccccc4n3C)CC2)cc1	-108*	0	-1
COc1ccc(Br)cc1C1CC(=O)N2CN(Cc3ccccc3)CSC2=C1C#N (stereo unspecified)	78	nt	nt
COC(=O)c1c(NC(=O)c2nc3ccccc3s2)sc2c1CC(C)(C)NC2(C)C	58	nt	nt
CCCCc1nc(C(N)=O)c2[nH]c(=O)n(-c3ccc(OCC)cc3)c2n1	-157*	0	9
O=C1OC(Nc2cc(Br)cc3cccnc23)c2ccccc21 (stereo unspecified)	97	nt	nt
Cc1cccc(OCc2n(CC(=O)OC3CC(C)CCC3C(C)C)c3ccccc3[n+]2C)c1 (stereo unspecified)	50	nt	nt
CC(=O)N(/N=C1\Sc2ccccc2C1=O)c1ccc(C)cc1C	43	nt	nt
CC1(C)Cc2c(sc3nc(N/N=C/c4ccccc4)[nH]c(=O)c23)CO1	-236*	4	12
NCCN1CCN(S(=O)(=O)c2ccc([N+](=O)[O-])cc2)C=C1c1ccc(Cl)cc1	43	nt	nt
CCC(=O)Nc1c(S(=O)(=O)c2ccc(C)cc2)c2nc3ccccc3nc2n1C(C)c1ccccc1 (stereo unspecified)	44	nt	nt
C#CCOCCOCCOCCNc1nc(N2CCN(C(=O)CCCCCCCCCCNC(=O)[C@@H](CCSC)n3cc(CCO)nn3)CC2)nc(N2CCN(C(=O)CCCCCCCCCCNC(=O)[C@H]([C@@H](C)CC)n3cc(CCCCN=C(N)N)nn3)CC2)n1	64	nt	nt
CC1CC2(CCCCC2)N2C(=O)C(=O)c3cccc1c32 (stereo unspecified)	41	nt	nt
SMILES	Apaf1 activ	Rh110 interf act	Apaf-1 act conf2
COc1ccc(Cn2c(N)c(C#N)c3nc4ccccc4nc32)cc1	50	nt	nt
CCN1CCN(c2ccc(S(=O)(=O)N3CCCCC3)cc2NC(=O)/C=C/c2ccc(OC(F)F)cc2)CC1	52	nt	nt
CCOC(=O)c1c(-c2ccc(OC)cc2)oc2cc(Br)c(O)cc12	-62*	-1	-28
Cc1cc(C(=O)OCC(=O)NC(=O)c2cccn2C)c2ccccc2n1	-127*	9	14
CCCCCCSc1ccc([C@@H]2[C@H]3C(=O)N(CC)C(=O)[C@H]3[C@]3(C(=O)OC)CCCN23)cc1	-225*	5	13
COc1ccc(OC)c(NC(=O)CS(=O)(=O)Cc2nc(-c3ccccc3C)oc2C)c1	-50*	2	4
CC(=O)c1ccc(-n2ccc(=O)cc2)cc1	-494*	11	11
COc1ccc(OC)c2c1C(=O)c1ccccc1C2=O	63	nt	nt
O=C(CSc1nnc(-c2ccc(F)cc2)n1CC1CCCO1)NCc1ccco1 (stereo unspecified)	54	nt	nt
Nn1c(SCCOc2ccc(Cl)cc2)nnc1-c1cccnc1	-44*	13	16
CC(=O)c1ccc(NC(=O)CC2Nc3cccc4cccc(c34)NC2=O)cc1 (stereo unspecified)	89	nt	nt
Nc1ccc(Br)c2cccnc12	85	nt	nt
C#CCOCCOCCOCCNc1nc(N2CCN(C(=O)CCCCCCCCCCNC(=O)[C@H](CCCCN)n3cc(C)nn3)CC2)nc(N2CCN(C(=O)CCCCCCCCCCNC(=O)[C@H](CCCCN)n3cc(CCCC(=O)O)nn3)CC2)n1	63	nt	nt
Cc1ccc(NC(=O)Nc2nnc(CSCCOc3ccc(Cl)cc3)s2)cc1	-253*	3	12
COCCOc1cc(NCc2ccccc2)c2ncn(C(C)C)c2c1	68	nt	nt
COc1ccc(OCC(=O)N/N=C(\C)c2cccs2)cc1	-81*	2	15

High-throughput results: PubChem BioAssay, Sanford-Burnham Center for Chemical Genomics
